For two molecules, IC50, inhibition and Drug metabolism results are on record in ChEMBL document CHEMBL3352121, “Modulation of Activity Profiles for Largazole-Based HDAC Inhibitors through Alteration of Prodrug Properties” (ACS Med Chem Lett, 2014).

The term IC50 denotes the concentration needed to halve the response being measured. As usually defined, the inhibition is how much of the control response was suppressed.

In data set [1] the target is T1, Polyamine deacetylase HDAC10 (Homo sapiens, UniProt Q969S8).
T1 sequence (Q969S8 whole entry): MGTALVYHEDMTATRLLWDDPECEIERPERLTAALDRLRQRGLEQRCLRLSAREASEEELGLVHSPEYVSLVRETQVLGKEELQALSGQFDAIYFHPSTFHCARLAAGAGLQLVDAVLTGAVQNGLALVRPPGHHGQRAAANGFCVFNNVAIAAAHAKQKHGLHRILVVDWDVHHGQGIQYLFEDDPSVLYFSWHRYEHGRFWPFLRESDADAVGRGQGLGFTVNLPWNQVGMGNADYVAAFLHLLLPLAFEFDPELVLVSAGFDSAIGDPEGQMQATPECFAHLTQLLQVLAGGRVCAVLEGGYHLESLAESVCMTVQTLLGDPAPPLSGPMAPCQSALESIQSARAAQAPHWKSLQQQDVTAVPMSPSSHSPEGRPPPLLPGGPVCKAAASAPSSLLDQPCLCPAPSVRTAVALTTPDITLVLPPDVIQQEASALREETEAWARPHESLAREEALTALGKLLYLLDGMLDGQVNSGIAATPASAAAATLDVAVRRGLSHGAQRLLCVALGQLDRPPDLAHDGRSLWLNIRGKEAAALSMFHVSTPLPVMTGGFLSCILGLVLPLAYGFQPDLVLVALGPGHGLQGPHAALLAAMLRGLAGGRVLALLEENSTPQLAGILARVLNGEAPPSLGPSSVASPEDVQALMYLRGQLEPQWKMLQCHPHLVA
Kind of data set: Inhibition of HDAC10 (unknown origin) incubated for 30 mins in presence of BSA and DTT by fluorescence assay. In short, it runs like this:
(§1)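 Purified HDAC isoforms were tested up to a maximum of 1 μM. IC50 values are averages of duplicate experiments. Disulfide compounds were pretreated with DTT to reduce the disulfide bond.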

Data set [2] concerns the target T2, Histone deacetylase 9 (Homo sapiens, UniProt Q9UKV0). Kind of data set: Inhibition of HDAC9 (unknown origin) incubated for 30 mins in presence of BSA and DTT by fluorescence assay. In short, it runs like this:
as §1

The target of data set [3] is T3, Histone deacetylase 4 (Homo sapiens, UniProt P56524). Kind of data set: Inhibition of HDAC4 (unknown origin) at 1 uM incubated for 30 mins in presence of BSA and DTT by fluorescence assay. The gist of the method:
as §1

Data set [4] has as its target Histone deacetylase 3 (Homo sapiens, UniProt O15379). Kind of data set: Inhibition of HDAC3 (unknown origin) incubated for 30 mins in presence of BSA and DTT by fluorescence assay. In short, it runs like this:
as §1

Data set [5] has as its target T3, Histone deacetylase 4. Kind of data set: Inhibition of HDAC4 (unknown origin) incubated for 30 mins in presence of BSA and DTT by fluorescence assay. In short, it runs like this: as §1
Data set [6] can be described thus: Antiproliferative activity against human HCT116 cells after 48 hrs in presence of DTT by MTT assay. Format: functional, cell-based. To be noted: HCT-116, 48 h. The gist of the method:
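Disulfide compounds were pretreated with DTT to reduce the disulfide bond before testing.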
Background: Tetrazolium assays rely on reduction of a dye to a coloured formazan, in cell work by metabolically active cells.

A short description of data set [7]: Drug metabolism in tumor of human HCT116 cells xenografted nu/nu mouse assessed largazole thiol formation at 50 mg/kg, po by HPLC-MS method. To be noted: in vivo. In general terms: Xenograft models place foreign cells or tissue in a host animal.
The target in data set [8] is Histone deacetylase 2 (Homo sapiens, UniProt Q92769). Kind of data set: Inhibition of HDAC2 (unknown origin) incubated for 30 mins in presence of BSA and DTT by fluorescence assay.
Data set [9] concerns the target T4, Protein deacetylase HDAC6 (Homo sapiens, UniProt Q9UBN7).
T4 sequence (Q9UBN7 whole entry): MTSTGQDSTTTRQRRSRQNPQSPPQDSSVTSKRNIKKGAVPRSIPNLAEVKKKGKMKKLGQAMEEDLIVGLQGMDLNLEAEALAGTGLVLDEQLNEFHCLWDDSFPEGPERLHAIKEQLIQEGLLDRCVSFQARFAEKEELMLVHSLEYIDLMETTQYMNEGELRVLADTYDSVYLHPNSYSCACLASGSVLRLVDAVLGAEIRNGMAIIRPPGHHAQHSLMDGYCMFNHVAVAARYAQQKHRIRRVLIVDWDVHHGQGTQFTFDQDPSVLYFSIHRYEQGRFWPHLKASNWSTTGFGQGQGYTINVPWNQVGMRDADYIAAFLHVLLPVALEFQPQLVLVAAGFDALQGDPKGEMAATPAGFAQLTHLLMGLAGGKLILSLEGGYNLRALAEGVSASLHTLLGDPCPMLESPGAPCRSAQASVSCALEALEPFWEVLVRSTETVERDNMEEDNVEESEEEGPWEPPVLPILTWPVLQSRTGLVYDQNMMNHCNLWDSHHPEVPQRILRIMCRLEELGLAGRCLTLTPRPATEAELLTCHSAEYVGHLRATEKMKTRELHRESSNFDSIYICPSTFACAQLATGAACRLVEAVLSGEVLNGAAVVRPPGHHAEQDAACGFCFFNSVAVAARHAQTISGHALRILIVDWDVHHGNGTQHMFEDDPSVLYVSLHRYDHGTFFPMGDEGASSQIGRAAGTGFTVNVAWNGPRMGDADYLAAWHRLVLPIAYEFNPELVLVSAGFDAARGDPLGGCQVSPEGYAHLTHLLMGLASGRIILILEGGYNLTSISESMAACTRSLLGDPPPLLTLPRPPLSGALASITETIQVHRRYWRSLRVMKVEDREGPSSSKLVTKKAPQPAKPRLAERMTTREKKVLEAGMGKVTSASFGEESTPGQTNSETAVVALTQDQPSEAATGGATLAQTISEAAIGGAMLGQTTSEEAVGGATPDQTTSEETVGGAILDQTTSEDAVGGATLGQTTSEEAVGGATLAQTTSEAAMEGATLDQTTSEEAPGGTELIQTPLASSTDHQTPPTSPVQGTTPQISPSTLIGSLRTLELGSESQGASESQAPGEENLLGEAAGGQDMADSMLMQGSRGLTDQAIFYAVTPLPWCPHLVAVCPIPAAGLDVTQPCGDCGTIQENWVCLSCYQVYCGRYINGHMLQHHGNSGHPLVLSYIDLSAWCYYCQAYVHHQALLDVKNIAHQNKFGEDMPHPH
Kind of data set: Inhibition of HDAC6 (unknown origin) incubated for 30 mins in presence of BSA and DTT by fluorescence assay. The gist of the method: as §1

For data set [10], the target named is T2, Histone deacetylase 9. Kind of data set: Inhibition of HDAC9 (unknown origin) at 1 uM incubated for 30 mins in presence of BSA and DTT by fluorescence assay. In short, it runs like this: as §1
The target of data set [11] is T5, Histone deacetylase 8 (Homo sapiens) (UniProt Q9BY41).
T5 sequence (whole entry): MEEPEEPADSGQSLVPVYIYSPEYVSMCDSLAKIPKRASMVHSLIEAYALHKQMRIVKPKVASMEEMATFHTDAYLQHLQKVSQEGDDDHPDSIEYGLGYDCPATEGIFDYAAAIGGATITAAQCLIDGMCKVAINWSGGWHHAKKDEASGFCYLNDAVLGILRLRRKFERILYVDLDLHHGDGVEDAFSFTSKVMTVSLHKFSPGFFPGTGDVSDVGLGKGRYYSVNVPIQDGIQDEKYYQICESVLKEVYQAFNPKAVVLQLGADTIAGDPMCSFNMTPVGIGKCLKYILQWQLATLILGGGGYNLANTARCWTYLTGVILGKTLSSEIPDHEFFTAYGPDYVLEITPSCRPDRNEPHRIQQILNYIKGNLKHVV
Kind of data set: Inhibition of HDAC8 (unknown origin) at 1 uM incubated for 30 mins in presence of BSA and DTT by fluorescence assay. In short, it runs like this: as §1

T3 sequence (P56524 whole entry): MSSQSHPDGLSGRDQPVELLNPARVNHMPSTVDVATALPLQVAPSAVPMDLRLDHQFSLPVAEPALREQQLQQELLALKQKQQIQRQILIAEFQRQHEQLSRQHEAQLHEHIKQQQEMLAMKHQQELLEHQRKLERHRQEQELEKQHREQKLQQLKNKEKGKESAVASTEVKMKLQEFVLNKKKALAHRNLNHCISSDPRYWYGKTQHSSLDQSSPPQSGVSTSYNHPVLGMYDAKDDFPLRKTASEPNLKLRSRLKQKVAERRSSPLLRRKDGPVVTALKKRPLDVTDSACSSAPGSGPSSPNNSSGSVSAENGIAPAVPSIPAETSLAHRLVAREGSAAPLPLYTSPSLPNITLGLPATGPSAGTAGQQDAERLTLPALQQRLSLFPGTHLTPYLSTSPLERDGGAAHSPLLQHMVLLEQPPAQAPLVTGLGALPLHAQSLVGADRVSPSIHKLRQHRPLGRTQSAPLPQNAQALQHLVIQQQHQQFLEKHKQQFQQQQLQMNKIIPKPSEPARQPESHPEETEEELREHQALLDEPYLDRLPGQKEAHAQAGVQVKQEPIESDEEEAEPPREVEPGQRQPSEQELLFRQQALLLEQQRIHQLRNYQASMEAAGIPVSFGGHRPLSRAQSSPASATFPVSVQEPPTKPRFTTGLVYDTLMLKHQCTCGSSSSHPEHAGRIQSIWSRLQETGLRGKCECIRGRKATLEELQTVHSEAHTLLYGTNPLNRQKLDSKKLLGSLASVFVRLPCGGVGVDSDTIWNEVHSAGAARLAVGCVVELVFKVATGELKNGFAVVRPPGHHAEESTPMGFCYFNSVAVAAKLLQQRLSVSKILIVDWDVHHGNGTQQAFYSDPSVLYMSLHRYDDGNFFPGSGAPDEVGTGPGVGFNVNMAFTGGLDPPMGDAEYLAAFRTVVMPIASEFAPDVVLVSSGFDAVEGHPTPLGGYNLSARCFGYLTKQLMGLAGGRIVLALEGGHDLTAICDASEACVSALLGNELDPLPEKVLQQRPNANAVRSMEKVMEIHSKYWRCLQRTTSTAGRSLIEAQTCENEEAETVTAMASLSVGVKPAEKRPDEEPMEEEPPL
T2 sequence (Q9UKV0 whole entry): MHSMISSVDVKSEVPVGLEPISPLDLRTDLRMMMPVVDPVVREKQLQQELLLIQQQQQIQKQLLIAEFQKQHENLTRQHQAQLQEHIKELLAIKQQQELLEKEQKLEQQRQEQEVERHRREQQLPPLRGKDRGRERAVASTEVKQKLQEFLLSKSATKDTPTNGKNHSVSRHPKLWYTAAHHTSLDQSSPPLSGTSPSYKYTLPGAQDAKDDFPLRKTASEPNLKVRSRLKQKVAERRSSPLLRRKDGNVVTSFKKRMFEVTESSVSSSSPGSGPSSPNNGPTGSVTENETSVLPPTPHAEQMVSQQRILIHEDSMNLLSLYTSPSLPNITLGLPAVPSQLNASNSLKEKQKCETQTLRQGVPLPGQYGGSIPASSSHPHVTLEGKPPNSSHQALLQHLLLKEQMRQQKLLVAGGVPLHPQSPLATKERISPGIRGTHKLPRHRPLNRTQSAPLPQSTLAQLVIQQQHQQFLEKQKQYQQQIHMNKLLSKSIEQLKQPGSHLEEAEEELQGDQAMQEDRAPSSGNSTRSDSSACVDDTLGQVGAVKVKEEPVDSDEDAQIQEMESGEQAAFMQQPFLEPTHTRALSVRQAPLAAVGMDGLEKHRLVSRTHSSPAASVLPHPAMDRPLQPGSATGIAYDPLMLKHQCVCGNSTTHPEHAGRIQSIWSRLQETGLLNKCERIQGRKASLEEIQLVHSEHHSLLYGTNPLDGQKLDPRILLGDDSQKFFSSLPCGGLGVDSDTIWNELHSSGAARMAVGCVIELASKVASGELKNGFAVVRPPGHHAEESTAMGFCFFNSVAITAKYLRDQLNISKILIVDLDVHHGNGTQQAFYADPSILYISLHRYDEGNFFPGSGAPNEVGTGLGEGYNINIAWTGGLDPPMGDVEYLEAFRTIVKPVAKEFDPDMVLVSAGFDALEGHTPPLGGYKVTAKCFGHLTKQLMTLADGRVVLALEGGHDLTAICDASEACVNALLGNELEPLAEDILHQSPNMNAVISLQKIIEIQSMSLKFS
Histone deacetylase 3, sequence (O15379 whole entry): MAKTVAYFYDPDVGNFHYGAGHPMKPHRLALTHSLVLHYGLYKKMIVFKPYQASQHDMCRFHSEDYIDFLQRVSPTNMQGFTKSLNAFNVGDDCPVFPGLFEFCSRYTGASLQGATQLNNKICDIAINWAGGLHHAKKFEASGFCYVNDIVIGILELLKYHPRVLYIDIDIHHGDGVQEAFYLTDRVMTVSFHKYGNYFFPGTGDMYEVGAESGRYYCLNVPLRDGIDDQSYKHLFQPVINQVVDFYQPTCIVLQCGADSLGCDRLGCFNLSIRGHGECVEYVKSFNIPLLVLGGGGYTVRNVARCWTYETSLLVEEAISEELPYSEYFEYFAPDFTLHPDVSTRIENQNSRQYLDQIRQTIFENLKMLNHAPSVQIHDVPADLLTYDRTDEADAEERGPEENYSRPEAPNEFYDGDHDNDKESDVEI
Histone deacetylase 2, sequence (Q92769 whole entry): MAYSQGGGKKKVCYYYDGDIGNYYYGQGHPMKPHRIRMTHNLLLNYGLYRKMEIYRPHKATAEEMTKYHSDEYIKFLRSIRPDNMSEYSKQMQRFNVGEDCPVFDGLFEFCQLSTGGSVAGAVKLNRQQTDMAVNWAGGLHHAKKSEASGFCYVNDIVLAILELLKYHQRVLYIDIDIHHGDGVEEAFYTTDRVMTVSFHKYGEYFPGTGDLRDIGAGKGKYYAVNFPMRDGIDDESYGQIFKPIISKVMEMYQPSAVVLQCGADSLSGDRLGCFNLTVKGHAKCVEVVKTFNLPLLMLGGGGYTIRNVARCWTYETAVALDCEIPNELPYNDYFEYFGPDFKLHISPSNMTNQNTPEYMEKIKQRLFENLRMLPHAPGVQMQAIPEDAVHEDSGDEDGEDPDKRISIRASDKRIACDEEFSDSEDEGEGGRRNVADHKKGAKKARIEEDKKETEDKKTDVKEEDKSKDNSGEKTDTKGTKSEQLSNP

For the molecule `CC(C)[C@@H]1NC(=O)[C@]2(C)CSC(=N2)c2csc(n2)CNC(=O)C[C@@H](/C=C/CCSSCC/C=C/[C@@H]2CC(=O)NCc3nc(cs3)C3=N[C@@](C)(CS3)C(=O)N[C@@H](C(C)C)C(=O)O2)OC1=O`, the IC50 in data set [1] is 0.2 nM; in data set [2] it was “Not Active”; in [4] it was 0.3 nM; in data set [5] it was “Not Active”; in data set [6] it was 12 nM; in [8] it was 0.5 nM. Moreover, in data set [9], the IC50 is 61 nM. Moreover, the values for the inhibition in [3], in data set [10] and in data set [11] were less than 20%, less than 20% and 40%, respectively. In data set [7], the Drug metabolism result is on record as “metabolite_notdetected”.

With `CC(C)[C@@H]1NC(=O)[C@]2(C)CSC(=N2)c2csc(n2)CNC(=O)C[C@@H](/C=C/CCSSC[C@H](NC(=O)OC(C)(C)C)C(=O)OC(C)(C)C)OC1=O`, the IC50 was 0.5 nM in data set [1]; “Not Active” in data set [2]; 0.6 nM in data set [4]; “Not Active” in data set [5]; 13 nM in [6]; 0.9 nM in [8]. The half-inhibitory concentration (IC50) in data set [9] worked out at 135 nM. Besides, the inhibition in [3] was less than 20%; in [10], less than 20%; in data set [11], 35%.
